Laboratory results taken from ChEMBL document CHEMBL4261639, “Cell-Active Small Molecule Inhibitors of the DNA-Damage Repair Enzyme Poly(ADP-ribose) Glycohydrolase (PARG): Discovery and Optimization of Orally Bioavailable Quinazolinedione Sulfonamides” (J Med Chem, 2018).
pEC50: −log10 of the molar value.

What was measured:
[1] = molecular target: T1, Poly(ADP-ribose) glycohydrolase (Homo sapiens, UniProt Q86W56); test: Inhibition of human full length PARG using Bt-NAD ribosylated PARP1 substrate after 10 mins by TR-FRET assay
T1 sequence (Q86W56 whole entry): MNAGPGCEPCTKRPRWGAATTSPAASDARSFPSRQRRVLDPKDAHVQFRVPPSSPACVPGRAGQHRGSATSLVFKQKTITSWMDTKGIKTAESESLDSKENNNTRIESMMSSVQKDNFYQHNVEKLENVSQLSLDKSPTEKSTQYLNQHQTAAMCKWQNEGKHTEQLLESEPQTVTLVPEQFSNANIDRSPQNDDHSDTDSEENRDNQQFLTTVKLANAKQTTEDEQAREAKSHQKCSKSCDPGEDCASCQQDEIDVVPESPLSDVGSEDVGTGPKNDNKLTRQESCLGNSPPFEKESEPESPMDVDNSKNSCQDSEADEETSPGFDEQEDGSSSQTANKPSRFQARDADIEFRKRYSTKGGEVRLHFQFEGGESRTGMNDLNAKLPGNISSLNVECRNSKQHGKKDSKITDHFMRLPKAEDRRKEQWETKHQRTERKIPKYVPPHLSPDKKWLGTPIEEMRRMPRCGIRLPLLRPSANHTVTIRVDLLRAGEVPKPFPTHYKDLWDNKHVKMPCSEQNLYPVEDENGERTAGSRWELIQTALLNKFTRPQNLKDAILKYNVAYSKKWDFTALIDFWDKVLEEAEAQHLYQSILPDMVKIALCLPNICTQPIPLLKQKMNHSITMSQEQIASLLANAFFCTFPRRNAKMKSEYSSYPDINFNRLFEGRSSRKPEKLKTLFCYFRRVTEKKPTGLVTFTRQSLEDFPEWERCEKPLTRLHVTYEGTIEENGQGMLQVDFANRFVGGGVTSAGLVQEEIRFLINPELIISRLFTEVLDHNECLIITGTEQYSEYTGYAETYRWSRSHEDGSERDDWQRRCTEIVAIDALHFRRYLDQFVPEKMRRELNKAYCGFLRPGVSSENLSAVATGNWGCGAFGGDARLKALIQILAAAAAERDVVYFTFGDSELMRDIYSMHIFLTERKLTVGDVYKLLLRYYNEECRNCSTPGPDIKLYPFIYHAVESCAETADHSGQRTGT

[2] = molecular target: T1, Poly(ADP-ribose) glycohydrolase; test: Inhibition of PARG in human HeLa cells assessed as induction of MMS-induced PAR chains preincubated for 1 hr followed by MMS addition and measured after 1 hr by Alexofluor 488-conjugated secondary antibody and Hoechst 33342 staining based assay; assay type: cell-based
Outline: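 Acute (1 h) cell-based proof-of-mechanism assay measuring persistence of PAR chains, i.e. blockade of PARG-mediated PAR degradation, across a dose range. EC50 values are means of at least 4 independent measurements, with standard deviations.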

[3] = Clearance in human liver microsomes

| SMILES | pEC50 [1] | pEC50 [2] | microsomal CLint [3] [µL/min/mg] |
| --- | --- | --- | --- |
| O=c1[nH]c2ccc(S(=O)(=O)NC3CC3)cc2c2ccccc12 | 4.30 |  |  |
| CCNS(=O)(=O)c1ccc2c(c1)c(=O)n(CC)c(=O)n2CC | 3.85 |  |  |
| Cn1c(=O)n(Cc2nccs2)c(=O)c2cc(S(=O)(=O)NC3(C)CC3)ccc21 | 4.89 |  |  |
| Cn1c(=O)n(CC2CCCCC2)c(=O)c2cc(S(=O)(=O)NC3(C)CC3)ccc21 | < 3.82 |  |  |
| Cn1c(=O)n(Cc2ccccn2)c(=O)c2cc(S(=O)(=O)NC3(C)CC3)ccc21 | 4.80 |  |  |
| O=C1c2ccccc2C(=O)c2cc(S(=O)(=O)NCC3CC3)ccc21 | 4.62 |  |  |
| NC(=O)CCNS(=O)(=O)c1ccc2c(c1)C(=O)c1ccccc1C2=O | < 3.82 |  |  |
| Cn1c(=O)c2cc(S(=O)(=O)NC(C)(C)C)ccc2n(C)c1=O | 3.96 |  |  |
| CNS(=O)(=O)c1ccc2c(c1)C(=O)c1ccccc1C2=O | < 4.52 |  |  |
| Cn1c(=O)n(Cc2ccsc2)c(=O)c2cc(S(=O)(=O)NC3(C)CC3)ccc21 | 4.70 |  |  |
| CCn1c(=O)n(Cc2cnn(C)c2)c(=O)c2cc(S(=O)(=O)NC3(C)CC3)ccc21 |  |  | 35 |
| Cn1c(=O)n(CC2COC2)c(=O)c2cc(S(=O)(=O)NC3(C)CC3)ccc21 | 5.15 |  |  |
| COCCNS(=O)(=O)c1ccc2c(c1)C(=O)c1ccccc1C2=O | < 3.82 |  |  |
| CC1(NS(=O)(=O)c2ccc3c(c2)C(=O)c2ccccc2C3=O)CC1 | 5.22 | 5.18 |  |
| Cn1c(=O)n(Cc2cocn2)c(=O)c2cc(S(=O)(=O)NC3(C)CC3)ccc21 | 4.68 |  |  |
| Cn1c(=O)n(CC2CC2)c(=O)c2cc(S(=O)(=O)NC3(C)CC3)ccc21 | 5.34 |  |  |
| Cc1cc(Cn2c(=O)c3cc(S(=O)(=O)NC4(C)CC4)ccc3n(C)c2=O)no1 | 5.28 |  |  |
| Cn1c(=O)n(Cc2ccccc2)c(=O)c2cc(S(=O)(=O)NC3(C)CC3)ccc21 | 4.59 |  |  |
| O=C1c2ccccc2C(=O)c2cc(S(=O)(=O)NC3CC3)ccc21 | 4.89 | 4.66 |  |

| SMILES | pEC50 [1] | pEC50 [2] | microsomal CLint [3] [µL/min/mg] |
| --- | --- | --- | --- |
| N#CCCNS(=O)(=O)c1ccc2c(c1)C(=O)c1ccccc1C2=O | 4.06 |  |  |
| CCNS(=O)(=O)c1ccc2c(c1)C(=O)c1ccccc1C2=O | 3.96 |  |  |
| NC(=O)CNS(=O)(=O)c1ccc2c(c1)C(=O)c1ccccc1C2=O | < 3.82 |  |  |
| O=C1c2ccccc2C(=O)c2cc(S(=O)(=O)NCCO)ccc21 | < 3.82 |  |  |
| Cc1nc(-c2ccccc2)c(Cn2c(=O)c3cc(S(=O)(=O)NC4(C)CC4)ccc3n(C)c2=O)s1 | 4.92 |  |  |
| Cn1c(=O)c2cc(S(=O)(=O)NC3CC3)ccc2n(C)c1=O | 4.96 |  |  |
| Cn1c(=O)n(-c2ccccc2)c(=O)c2cc(S(=O)(=O)NC3(C)CC3)ccc21 | 4.64 |  |  |
| Cn1c(=O)n(Cc2ccoc2)c(=O)c2cc(S(=O)(=O)NC3(C)CC3)ccc21 | 5.22 |  |  |
| Cc1noc(Cn2c(=O)c3cc(S(=O)(=O)NC4(C)CC4)ccc3n(C)c2=O)n1 | 5.30 |  |  |
| Cc1nc(Cn2c(=O)c3cc(S(=O)(=O)NC4(C)CC4)ccc3n(C)c2=O)cs1 | 5.00 |  |  |
| Cn1c(=O)c2cc(S(=O)(=O)NC3(C)CC3)ccc2n(Cc2ccccn2)c1=O | 5.24 |  |  |
| CCNS(=O)(=O)c1ccc2c(c1)c(=O)n(C)c(=O)n2C | < 3.82 |  |  |
| O=C1c2ccccc2C(=O)c2cc(S(=O)(=O)NC3CCC3)ccc21 | < 4.30 |  |  |
| Cn1c(=O)c2cc(S(=O)(=O)NC3(C#N)CC3)ccc2n(C)c1=O | 5.30 | 4.85 |  |
| Cn1ccc(Cn2c(=O)c3cc(S(=O)(=O)NC4(C)CC4)ccc3n(C)c2=O)n1 | 4.92 |  |  |
| COCC(C)(C)NS(=O)(=O)c1ccc2c(c1)C(=O)c1ccccc1C2=O | < 3.82 |  |  |
| Cn1c(=O)n(Cc2ccncc2)c(=O)c2cc(S(=O)(=O)NC3(C)CC3)ccc21 | 5.10 |  |  |
| CCC(C)(C)NS(=O)(=O)c1ccc2c(c1)C(=O)c1ccccc1C2=O | 4.31 |  |  |

Other lines, results leading:

| pEC50 [1] | pEC50 [2] | microsomal CLint [3] [µL/min/mg] | SMILES |
| --- | --- | --- | --- |
| 5.48 | 4.72 |  | N#CC1(NS(=O)(=O)c2ccc3c(c2)C(=O)c2ccccc2C3=O)CC1 |
| 5.52 |  |  | Cn1nnnc1Cn1c(=O)c2cc(S(=O)(=O)NC3(C)CC3)ccc2n(C)c1=O |
| 5.74 | 5.25 |  | CCn1c(=O)c2cc(S(=O)(=O)NC3(C#N)CC3)ccc2n(CC)c1=O |
| 5.48 |  |  | Cn1cncc1Cn1c(=O)c2cc(S(=O)(=O)NC3(C)CC3)ccc2n(C)c1=O |
| 5.55 | 5.05 |  | Cn1c(=O)c2cc(S(=O)(=O)NC3(C)CC3)ccc2n(CC#N)c1=O |
| 6.28 |  |  | Cn1c(=O)c2cc(S(=O)(=O)NC3(C)CC3)ccc2n(Cc2ccc(F)cc2)c1=O |
| 5.40 |  |  | Cn1c(=O)n(Cc2cnc[nH]2)c(=O)c2cc(S(=O)(=O)NC3(C)CC3)ccc21 |
| 5.89 |  |  | Cn1c(=O)c2cc(S(=O)(=O)NC3(C)CC3)ccc2n(Cc2cccnc2)c1=O |
| 7.54 | 7.25 | 81 | Cn1cc(Cn2c(=O)c3cc(S(=O)(=O)NC4(C)CC4)ccc3n(CC3CC3)c2=O)cn1 |
| 6.35 |  |  | CCn1cc(Cn2c(=O)c3cc(S(=O)(=O)NC4(C)CC4)ccc3n(C)c2=O)cn1 |
| 5.74 |  |  | Cc1nnc(Cn2c(=O)c3cc(S(=O)(=O)NC4(C)CC4)ccc3n(C)c2=O)o1 |
| 6.33 |  |  | Cc1nnc(Cn2c(=O)c3cc(S(=O)(=O)NC4(C)CC4)ccc3n(C)c2=O)s1 |
| 5.57 |  |  | Cn1c(=O)n(Cc2csnn2)c(=O)c2cc(S(=O)(=O)NC3(C)CC3)ccc21 |
| 5.52 |  |  | C#CCn1c(=O)c2cc(S(=O)(=O)NC3(C)CC3)ccc2n(C)c1=O |
| 6.33 |  |  | Cc1cc(Cn2c(=O)c3cc(S(=O)(=O)NC4(C)CC4)ccc3n(C)c2=O)on1 |
| 5.64 |  |  | Cn1c(=O)n(Cc2ccns2)c(=O)c2cc(S(=O)(=O)NC3(C)CC3)ccc21 |
| 5.49 |  |  | Cc1cc(Cn2c(=O)c3cc(S(=O)(=O)NC4(C)CC4)ccc3n(C)c2=O)[nH]n1 |
| 5.70 | 5.19 |  | CN(C)CCn1c(=O)n(C)c(=O)c2cc(S(=O)(=O)NC3(C)CC3)ccc21 |
| 5.92 |  |  | Cn1c(=O)n(Cc2cncs2)c(=O)c2cc(S(=O)(=O)NC3(C)CC3)ccc21 |
| 5.85 |  |  | Cn1c(=O)c2cc(S(=O)(=O)NC3(C)CC3)ccc2n(Cc2ccccc2F)c1=O |
| 5.92 |  |  | Cn1nccc1Cn1c(=O)n(C)c(=O)c2cc(S(=O)(=O)NC3(C)CC3)ccc21 |
| 5.51 |  |  | Cn1cnnc1Cn1c(=O)c2cc(S(=O)(=O)NC3(C)CC3)ccc2n(C)c1=O |
| 6.35 |  |  | COc1ccc(Cn2c(=O)n(C)c(=O)c3cc(S(=O)(=O)NC4(C)CC4)ccc32)cc1 |
| 5.82 | 5.96 |  | CCn1c(=O)c2cc(S(=O)(=O)NC3(C)CC3)ccc2n(CC)c1=O |
| 8.22 | 7.70 | 97 | Cc1nc(C)c(Cn2c(=O)n(Cc3cnn(C)c3)c(=O)c3cc(S(=O)(=O)NC4(C)CC4)ccc32)s1 |
| 5.80 |  |  | Cn1c(=O)n(CC(=O)c2ccccc2)c(=O)c2cc(S(=O)(=O)NC3(C)CC3)ccc21 |
| 6.25 | 5.57 |  | Cn1c(=O)c2cc(S(=O)(=O)NC3(C)CC3)ccc2n(CC2CCCCC2)c1=O |

| pEC50 [1] | pEC50 [2] | microsomal CLint [3] [µL/min/mg] | SMILES |
| --- | --- | --- | --- |
| 6.43 |  |  | Cn1c(=O)n(Cc2cnn(CC#N)c2)c(=O)c2cc(S(=O)(=O)NC3(C)CC3)ccc21 |
| 6.04 |  |  | Cc1nc(C)c(Cn2c(=O)c3cc(S(=O)(=O)NC4(C)CC4)ccc3n(C)c2=O)s1 |
| 5.89 | 5.44 |  | CCn1c(=O)n(C)c(=O)c2cc(S(=O)(=O)NC3(C)CC3)ccc21 |
| 6.74 |  |  | Cc1nc(C)c(Cn2c(=O)n(C)c(=O)c3cc(S(=O)(=O)NC4(C)CC4)ccc32)s1 |
| 5.49 |  |  | COc1ccccc1Cn1c(=O)n(C)c(=O)c2cc(S(=O)(=O)NC3(C)CC3)ccc21 |
| 6.15 | 6.60 |  | C#CCn1c(=O)n(C)c(=O)c2cc(S(=O)(=O)NC3(C)CC3)ccc21 |
| 5.62 |  |  | Cn1c(=O)c2cc(S(=O)(=O)NC3(C)CC3)ccc2n(Cc2ccncc2)c1=O |
| 5.60 |  |  | Cn1c(=O)n(Cc2cccnc2)c(=O)c2cc(S(=O)(=O)NC3(C)CC3)ccc21 |
| 6.42 |  |  | Cn1c(=O)n(Cc2cn[nH]c2)c(=O)c2cc(S(=O)(=O)NC3(C)CC3)ccc21 |
| 6.21 |  |  | Cc1noc(C)c1Cn1c(=O)c2cc(S(=O)(=O)NC3(C)CC3)ccc2n(C)c1=O |
| 5.96 |  |  | Cn1c(=O)n(CC#N)c(=O)c2cc(S(=O)(=O)NC3(C)CC3)ccc21 |
| 5.39 |  |  | Cn1nccc1Cn1c(=O)c2cc(S(=O)(=O)NC3(C)CC3)ccc2n(C)c1=O |
| 5.80 |  |  | Cn1c(=O)c2cc(S(=O)(=O)NC3(C)CC3)ccc2n(Cc2cccc(F)c2)c1=O |
| 5.96 | 5.21 |  | COCCn1c(=O)n(C)c(=O)c2cc(S(=O)(=O)NC3(C)CC3)ccc21 |
| 7.28 | 6.89 | 42 | C#CCn1c(=O)n(Cc2cnn(C)c2)c(=O)c2cc(S(=O)(=O)NC3(C)CC3)ccc21 |
| 6.06 |  |  | Cc1nnsc1Cn1c(=O)c2cc(S(=O)(=O)NC3(C)CC3)ccc2n(C)c1=O |
| 6.32 |  |  | Cn1c(=O)n(Cc2cnc(N)s2)c(=O)c2cc(S(=O)(=O)NC3(C)CC3)ccc21 |
| 6.32 |  |  | Cc1ncc(Cn2c(=O)c3cc(S(=O)(=O)NC4(C)CC4)ccc3n(C)c2=O)s1 |
| 5.89 | 5.64 |  | Cn1c(=O)c2cc(S(=O)(=O)NC3(C)CC3)ccc2n(Cc2ccccc2)c1=O |
| 6.42 |  |  | Cc1cc(Cn2c(=O)n(C)c(=O)c3cc(S(=O)(=O)NC4(C)CC4)ccc32)n(C)n1 |
| 5.40 | 5.09 |  | Cn1c(=O)[nH]c2ccc(S(=O)(=O)NC3(C)CC3)cc2c1=O |
| 5.68 |  |  | Cc1nonc1Cn1c(=O)c2cc(S(=O)(=O)NC3(C)CC3)ccc2n(C)c1=O |
| 6.07 |  |  | COc1cccc(Cn2c(=O)n(C)c(=O)c3cc(S(=O)(=O)NC4(C)CC4)ccc32)c1 |
| 5.77 |  |  | Cn1c(=O)n(CC(=O)c2ccncc2)c(=O)c2cc(S(=O)(=O)NC3(C)CC3)ccc21 |
| 5.40 |  |  | CCn1c(=O)c2cc(S(=O)(=O)NC3(C)CC3)ccc2n(C)c1=O |
| 5.92 |  |  | Cn1c(=O)n(Cc2ccno2)c(=O)c2cc(S(=O)(=O)NC3(C)CC3)ccc21 |
| 6.11 |  |  | Cc1oncc1Cn1c(=O)c2cc(S(=O)(=O)NC3(C)CC3)ccc2n(C)c1=O |
